# Bioassay records (PubChem)
# Fh CTSL1 inh – cathepsin L1 inhibition, PFM18AAP counter-screen. recombinant F. hepatica cathepsin L1, Z-Leu-Arg-MCA fluorescence. inhibition, % at 5.96 µM. actives 0.49% (n = 300,000). AID 1906;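 active = inhibition above the mean of all tested compounds plus 3 SD, set per screening campaign, cut at about 17% in these data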
# XBP1 UPR activ – adaptive UPR (XBP1) activation; CHO-XBP1 luciferase reporter, IRE1-XBP1 UPR activation, luminescence; percent of tunicamycin response, DMSO as zero; activation, % at 20 µM; actives 0.33% (n = 330,000);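 active = versus positive control, 20 µM dose yields 30% or more activation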
#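 Test system: CHO-XBP1 luciferase reporter cells | Buffer or medium: Serum-containing F12 medium, 10% FBS | Schedule: 6 h compound exposure at 37 °C, 5% CO2 | Detection: Steady-Glo luciferase glow luminescence, 10 min after reagent addition | Read-out basis: Activation, % of tunicamycin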
# CHOP inhibitor – blocks CHOP induction under ER stress; CHO-K1 CHOP-promoter luciferase, tunicamycin-induced, 15-18 h; AID 2732; actives 3.8% (n = 220,000); inhibition, % at 10 µM;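 active = compounds that reduced the stress-induced luciferase reporter signal by more than about 70% of percent inhibition, limit read from the data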
# UCH37 DUB inh – human UCH37 deubiquitinating enzyme inhibition; Q9Y5K5; purified proteasome/UCH37, Ub-AMC cleavage fluorescence; inhibition, % (no concentration beside the values); actives 0.33% (n = 330,000);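 active = mean inhibition over replicate wells above about 20%, limit read from the data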
# Target sequence (Q9Y5K5 whole entry, looked up): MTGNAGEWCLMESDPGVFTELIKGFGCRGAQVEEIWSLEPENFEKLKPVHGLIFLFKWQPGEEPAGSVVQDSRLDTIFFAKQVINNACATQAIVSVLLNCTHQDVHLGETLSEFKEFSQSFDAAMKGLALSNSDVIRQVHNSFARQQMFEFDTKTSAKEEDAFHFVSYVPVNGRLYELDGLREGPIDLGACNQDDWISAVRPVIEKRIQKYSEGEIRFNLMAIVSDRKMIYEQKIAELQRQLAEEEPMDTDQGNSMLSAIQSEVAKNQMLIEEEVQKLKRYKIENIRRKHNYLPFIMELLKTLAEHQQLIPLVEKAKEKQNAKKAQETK
#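 Reagent: Ub-AMC substrate; assay system: Proteasome-associated human UCH37 deubiquitinase; controls: no-proteasome and no-compound wells; read-out: % inhibition of Ub-AMC cleavage fluorescence; timing: 30 min preincubation with enzyme, 25 min cleavage at room temperature; signal: AMC fluorescence from Ub-AMC cleavage, excitation 355 nm, emission 460 nm; buffer or medium: Tris-HCl pH 7.4 plus ovalbumin, ATP-MgCl2, DTT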
# CHOP UPR activ – apoptotic UPR (CHOP) activation; actives 0.34% (n = 330,000); CHO-CHOP luciferase reporter, luminescence; percent of tunicamycin response over DMSO baseline; activation, % at 10 µM;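 active = at 10 µM dose, activation of 40% or more, normalized to positive control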
#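 System: CHO-CHOP luciferase reporter cell line | Buffer or medium: F12 medium containing 10% fetal bovine serum | Doses: One dose, 10 µM in 0.5% DMSO | Times: 6 h compound exposure at 37 °C after overnight seeding | Signal: Luciferase luminescence | Read-out: % activation vs tunicamycin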
# UPR XBP1 confirm – confirmation of adaptive unfolded protein response (XBP1) activators. shares compounds with XBP1 UPR activ. CHO-XBP1 IRE1-XBP1 luciferase reporter, luminescence. activation, % at 20 µM. actives 63% (n = 1,000). AID 485299;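 active = reporter signal at least 30% of the positive control's activation in two or more of four replicate wells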
# Hits are given with their value; . = inactive; / = not tested or not shown. The entries come from a sample that favours hits as a whole.
SMILES,Fh CTSL1 inh,XBP1 UPR activ,CHOP inhibitor,UCH37 DUB inh,CHOP UPR activ,UPR XBP1 confirm
C=CCc1ccccc1OCC(=O)NN=Cc1ccc(OC(C)=O)cc1OC(C)=O,/,/,/,.,/,/
c1ccc(CN2C3=NCCCN3c3ccccc32)cc1,.,.,.,.,.,/
COc1ccc(C=NNC(=O)c2ccccc2OCc2ccccc2)c(OC)c1,/,/,/,.,/,/
Cc1nc(Nc2nc(CSc3ccc(Cl)cc3)cc(=O)[nH]2)nc2ccccc12,.,.,.,.,.,/
COc1ccc2[nH]c3nc(SCc4nnc(-c5ccc(C)cc5)o4)nnc3c2c1,.,71,.,.,.,190
COc1ccc(CCN(C(=O)C(F)(F)F)C(C(=O)NC2CCCCC2)c2cccs2)cc1 (stereo unspecified),.,.,.,.,.,/
COCCOC(=O)c1c(C)oc2ccc(OC(=O)c3ccc4c(c3)OCO4)cc12,.,76.2,.,.,.,.
O=C(NCC1CCCO1)c1nn2c(C(F)(F)F)cc(-c3cc(Br)cs3)nc2c1Br (stereo unspecified),.,41.6,/,.,.,40.3
Cc1csc(=NC(=S)Nc2ccccc2)n1C,/,/,/,.,/,/
Cn1c(C=Nn2cnnc2)nc2ccccc21,/,/,/,.,/,/
Cc1ccc(-c2csc(/C(C#N)=C/Nc3ccc4c(c3)OCCO4)n2)cc1,.,32.8,.,.,.,.
COc1cc(OC)cc(C(=O)Nc2ccccc2-c2nnn(CC(=O)Nc3cc(C)on3)n2)c1,.,327.4,/,.,.,.
Nc1nc(Nc2cccc(C(F)(F)F)c2)nc(C(F)(F)F)n1,.,34,.,.,.,49
CCCNC(=O)/C(C#N)=C1\N=C(NC(=O)c2cccs2)c2ccccc21,.,45,/,.,.,66
COC(c1ccccc1)(c1ccccc1)C(Oc1nccc(C)n1)C(=O)O (stereo unspecified),.,137,/,.,.,.
COc1ccc(C(CCNCc2ccccc2)c2ccc(F)cc2)cc1 (stereo unspecified),.,48.2,.,.,.,71.3
COc1ccc(C(C)=NNc2nc3ccccc3nc2C)cc1,/,/,/,.,/,/
CCOC(=O)c1c(Nc2ccc(Cl)cc2)sc(/C=C2\C=Nc3ccccc32)c1O,.,38,76,/,.,.
COc1ccc(/C=N/NC(=O)c2cccc([N+](=O)[O-])c2)c2ccccc12,.,77,/,/,.,34
CC(C)(C)c1csc(NC(=O)c2ccc(Cl)s2)n1,.,30,73,.,.,33
COc1ccc(/C=N\NC(=O)c2cc(O)c(O)c(O)c2)cc1COc1ccc(C(=O)OCC(C)C)cc1,.,40.7,/,/,.,.
O=C1Nc2ccccc2/C1=C/c1ccc([N+](=O)[O-])cc1,.,74.8,/,.,.,76.5
CC(=O)O[C@H]1[C@@H](O)[C@H](O)[C@H](Oc2c(O)c(C)c3c4c2[C@@H](C)CC[C@@H]4[C@@H](C)C[C@H]3C=C(C)C)O[C@H]1C,/,46.8,/,/,.,.
COc1cccc(NC(=O)CSc2nc3c([nH]c4ccccc43)c(=O)n2C)c1,.,34.8,.,/,.,.
O=C1O/C(=C\c2ccccc2)c2ccccc21,.,.,.,.,.,/
SMILES,Fh CTSL1 inh,XBP1 UPR activ,CHOP inhibitor,UCH37 DUB inh,CHOP UPR activ,UPR XBP1 confirm
COc1ccc([N+](=O)[O-])cc1C=NNC(=O)c1nonc1N,/,/,/,.,/,/
COc1ccc2[nH]c3c(c2c1)CCN1C(=O)C(CC(=O)NC/C=C(\C)CCC=C(C)C)C[C@H](C(=O)N2CCOCC2)[C@@]31CCC1CCCC1 (stereo partly specified),/,47,/,.,.,58
Cc1ccc(NC(=O)COc2ccc(C=NNC(=O)c3cccnc3)cc2)cc1C,/,/,/,.,/,/
CC1=CC(C)[C@H](/C=N/n2c(=O)[nH]c3c([nH]c4ccc(C)cc43)c2=O)C(C)C1 (stereo partly specified),.,86.8,.,/,.,98.8
O=C(NN1C(=O)/C(=C/c2ccc(O)cc2)SC1=S)c1ccccc1O,.,.,/,.,.,/
Cc1cc(NN=Cc2ccc(Cl)cc2Cl)nc(NCc2ccccc2)n1,/,/,/,.,/,/
COc1cc(/C=C/c2ccc3cccc(O)c3n2)cc(Cl)c1OC,.,66.0,/,.,.,.
COc1ccc(F)cc1S(=O)(=O)N1CCN(Cc2ccc3c(c2)OCO3)CC1,.,.,.,.,.,/
CCCCCn1nc(C)c(C=NNC(=O)c2cc(C)oc2C)c1C,/,/,/,.,/,/
COc1cccc(C(C)=NNc2ccc(S(=O)(=O)N3CCCCC3)cn2)c1,/,/,/,.,/,/
CC(=NNC(=O)CC#N)c1ccc(Oc2ccccc2)cc1,/,/,/,.,/,/
NC(=NN=Cc1ccc([N+](=O)[O-])cc1)c1nonc1N,/,/,/,.,/,/
COc1ccccc1CNCC(O)Cn1c2ccccc2c2ccccc21 (stereo unspecified),.,30,.,.,.,.
CC(=NNC(=O)c1cccc(S(=O)(=O)N2CCCCC2)c1)c1ccc(C)o1,/,/,/,.,/,/
Cc1ccc2[nH]c3c(=O)n(CC(=O)N4CC(C)CC(C)C4)ncc3c2c1 (stereo unspecified),.,31.7,/,.,.,.
CCC(=O)NC(Nc1sc2c(c1C(=O)OC)CCC2)C(Cl)(Cl)Cl (stereo unspecified),.,.,.,.,.,/
Nc1nonc1-n1nnc(C(=O)NN=Cc2cccc(Cl)c2)c1CN1CCCCCC1,/,/,/,.,/,/
Cc1c(O)ccc(C(Cc2ccc3ccccc3n2)=NO)c1O,/,/,/,.,/,/
CCn1c2ccccc2c2cc(Nc3cc(C)nc4ncnn34)ccc21,.,36,/,.,.,.
Cc1cccc(C(=O)Nc2cccc(C(=O)NN=Cc3ccc4c(c3)OCO4)c2)c1,/,/,/,.,/,/
COc1ccc(-c2csc(C3=C(O)CN(Cc4ccc(Cl)cc4)C3=N)n2)cc1OC,.,43,.,.,.,134
CC(C)CN(CC(C)C)c1ccc(C=Nn2cnnc2)cc1[N+](=O)[O-],/,/,/,.,/,/
C=CCn1c(NC(=O)c2ccccc2Cl)c(C#N)c2nc3ccccc3nc21,.,35,.,.,.,.
CC(NCC(O)COCCC12CC3CC(CC(C3)C1)C2)c1ccccc1 (stereo unspecified),.,51,.,.,.,51
Cc1ccc2oc(-c3cccc(NC(=O)c4ccccn4)c3)nc2c1,.,/,/,/,/,/
CN(C)Cc1c(C(=O)NN=Cc2cccc(OCc3c(F)cccc3Cl)c2)nnn1-c1nonc1N,/,/,/,.,/,/
COc1cnc(-c2ccccn2)nc1Sc1ccc(Cl)cc1,.,32,.,.,.,.
O=C(c1ccc(Br)cc1)c1cc([N+](=O)[O-])ccc1N1CCCCC1,.,31.7,.,.,.,.
CC(C)(C)S(=O)(=O)C(C#N)=NNc1ccc(C#N)cc1,/,/,/,.,/,/
